In ChEMBL document CHEMBL1671756, “In vitro and in vivo antifungal susceptibilities of the Mucoralean fungus Cunninghamella” (2010):
The source made the active and inactive calls. No cut-off for these calls is given here.

Legend:
Type in all cases: functional, organism-based
[1] = test system: Cunninghamella bertholletiae; assay: Antifungal activity against Cunninghamella bertholletiae UTHSC 05-2275 infected in neutropenic OF1 mouse assessed as decreased fungal load in kidney at 0.8 mg/kg, iv qd administered 1 day post infection measured after 4 to 5 days relative to untreated control; set-up: dose 0.8 mg/kg
Summary of the method: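 Neutropenic male OF1 mice (cyclophosphamide 200 mg/kg i.p. + 5-fluorouracil 150 mg/kg i.v., day −1) were infected i.v. with 1 × 10⁴ CFU. Ten mice per group were treated from day 1 and killed by CO₂ on day 5, or on day 4 if moribund. Half of each brain, lung and kidney was homogenized in 1 ml saline. Ten-fold dilutions were plated on PDA for 24 h at 35°C and counted as log₁₀ CFU/g.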

[2] = test system: Cunninghamella bertholletiae; assay: Antifungal activity against Cunninghamella bertholletiae UTHSC 05-2275 infected in neutropenic OF1 mouse assessed as increase in mouse survival rate at 0.8 mg/kg, iv qd administered 1 day after infection for 7 days relative to untreated control; set-up: dose 0.8 mg/kg
Summary of the method: (§1)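 Male OF1 mice (~30 g) were made neutropenic with cyclophosphamide 200 mg/kg i.p. plus 5-fluorouracil 150 mg/kg i.v. 1 day before challenge. Challenge was 1 × 10⁴ CFU sporangiospores in 0.2 ml saline via the lateral tail vein. Mice got ceftazidime 5 mg/day s.c. on days 1–7. Dosing started 24 h post-challenge for 7 days. There were 10 mice/group, observed daily for 20 days. Kaplan-Meier analysis with log-rank test.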

[3] = test system: Cunninghamella bertholletiae; assay: Antifungal activity against Cunninghamella bertholletiae UTSCH 05-2275 infected in diabetic OF1 mouse assessed as decreased fungal load in kidney at 0.8 mg/kg, iv qd administered 1 day post infection measured after 4 to 5 days relative to untreated control; set-up: dose 0.8 mg/kg
Summary of the method: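 Diabetic OF1 mice (streptozocin 210 mg/kg i.p.; glucose >250 mg/dl) were infected i.v. with 1 × 10⁵ CFU, with ceftazidime cover. Ten per group were treated from day 1 and killed day 5, or day 4 if moribund. Half-organ homogenates (brain, lung, kidney) in 1 ml saline were serially diluted 10-fold on PDA, incubated 24 h at 35°C, and reported as log₁₀ CFU/g tissue.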

[4] = test system: Cunninghamella bertholletiae; assay: Antifungal activity against Cunninghamella bertholletiae UTHSC 05-2275 infected in diabetic OF1 mouse assessed as increase in mouse survival rate at 0.8 mg/kg, iv qd administered 1 day after infection for 7 days relative to untreated control; set-up: dose 0.8 mg/kg
Summary of the method: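 Male OF1 mice were made diabetic with streptozocin 210 mg/kg i.p. Diabetes was confirmed by blood glucose >250 mg/dl at day 10. Challenge was 1 × 10⁵ CFU in 0.2 ml saline i.v. (tail vein), with ceftazidime 5 mg/day s.c. on days 1–7. Treatment began 1 day after challenge for 7 days. There were 10 mice/group, checked daily for 20 days. Kaplan-Meier analysis with log-rank comparison.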

[5] = test system: Cunninghamella bertholletiae; assay: Antifungal activity against Cunninghamella bertholletiae UTHSC 03-2241 infected in neutropenic OF1 mouse assessed as increase in mouse survival rate at 0.8 mg/kg, iv qd administered 1 day after infection for 7 days relative to untreated control; set-up: dose 0.8 mg/kg; summary of the method: as §1
[6] = test system: Cunninghamella bertholletiae; assay: Antifungal activity against Cunninghamella bertholletiae UTHSC 05-2275 infected in neutropenic OF1 mouse assessed as decreased fungal load in brain at 60 mg/kg, po qd administered 1 day post infection measured after 4 to 5 days relative to untreated control; set-up: dose 60 mg/kg
Summary of the method: (§2)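 Neutropenic male OF1 mice (cyclophosphamide 200 mg/kg i.p. plus 5-fluorouracil 150 mg/kg i.v., day −1) were given 1 × 10⁴ CFU sporangiospores i.v. in 0.2 ml saline. Treatment from 24 h: 0.8 mg/kg i.v. or oral doses once daily; 10 mice per group. Killed at day 5 (day 4 if moribund). About half of brain, lungs and kidneys homogenized in saline; 10-fold dilutions plated on PDA for 24 h at 35°C; log₁₀ CFU/g tissue.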

[7] = test system: Cunninghamella bertholletiae; assay: Antifungal activity against Cunninghamella bertholletiae UTSCH 05-2275 infected in diabetic OF1 mouse assessed as decreased fungal load in brain at 60 mg/kg, po qd administered 1 day post infection measured after 4 to 5 days relative to untreated control; set-up: dose 60 mg/kg
Summary of the method: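 Diabetic male OF1 mice (streptozocin 210 mg/kg i.p.; glucose above 250 mg/dl) were challenged i.v. with 1 × 10⁵ CFU sporangiospores. Oral once-daily dosing from day 1 for 7 days; 10 mice per group. Killed at day 5 (day 4 if moribund). About half of each organ homogenized in saline; serial 10-fold dilutions plated on PDA for 24 h at 35°C; log₁₀ CFU/g tissue.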

[8] = test system: Cunninghamella bertholletiae; assay: Antifungal activity against Cunninghamella bertholletiae UTHSC 03-2241 infected in neutropenic OF1 mouse assessed as increase in mouse survival rate at 60 mg/kg, po qd administered 1 day after infection; set-up: dose 60 mg/kg
Summary of the method: (§3)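 Male OF1 mice, about 30 g, made neutropenic with cyclophosphamide 200 mg/kg i.p. plus 5-fluorouracil 150 mg/kg i.v. 1 day before challenge. Infected i.v. via the lateral tail vein with 1 × 10⁴ CFU of hemacytometer-counted sporangiospores in 0.2 ml saline. Ceftazidime 5 mg/day s.c. on days 1–7. Oral treatment started 24 h after challenge; 10 mice per group; checked daily for 20 days; Kaplan-Meier mean survival time, log-rank test.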

[9] = test system: Cunninghamella bertholletiae; assay: Antifungal activity against Cunninghamella bertholletiae UTSCH 05-2275 infected in diabetic OF1 mouse assessed as decreased fungal load in lung at 80 mg/kg, po qd administered 1 day post infection measured after 4 to 5 days relative to untreated control; set-up: dose 80 mg/kg
Summary of the method: (§4)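 Male OF1 mice (mean 30 g) made diabetic with a single i.p. dose of streptozocin 210 mg/kg; blood glucose >250 mg/dl at day 10 qualified. Ceftazidime 5 mg/day s.c. given on days 1–7. Challenge by lateral tail vein with 1 × 10⁵ CFU sporangiospores in 0.2 ml saline. Oral dosing once daily for 7 days, starting 1 day after challenge. Untreated controls. Ten mice per group.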

[10] = test system: Cunninghamella bertholletiae; assay: Antifungal activity against Cunninghamella bertholletiae UTHSC 03-2241 infected in neutropenic OF1 mouse assessed as decreased fungal load in brain at 60 mg/kg, po qd administered 1 day post infection measured after 4 to 5 days relative to untreated control; set-up: dose 60 mg/kg; summary of the method: as §2
[11] = test system: Cunninghamella bertholletiae; assay: Antifungal activity against Cunninghamella bertholletiae UTSCH 05-2275 infected in diabetic OF1 mouse assessed as decreased fungal load in lung at 40 mg/kg, po qd administered 1 day post infection measured after 4 to 5 days relative to untreated control; set-up: dose 40 mg/kg; summary of the method: as §4
[12] = test system: Cunninghamella bertholletiae; assay: Antifungal activity against Cunninghamella bertholletiae UTHSC 05-2275 infected in neutropenic OF1 mouse assessed as decreased fungal load in brain at 40 mg/kg, po qd administered 1 day post infection measured after 4 to 5 days relative to untreated control; set-up: dose 40 mg/kg; summary of the method: as §2
[13] = test system: Cunninghamella bertholletiae; assay: Antifungal activity against Cunninghamella bertholletiae UTSCH 05-2275 infected in diabetic OF1 mouse assessed as decreased fungal load in lung at 60 mg/kg, po qd administered 1 day post infection measured after 4 to 5 days relative to untreated control; set-up: dose 60 mg/kg; summary of the method: as §4
[14] = test system: Cunninghamella bertholletiae; assay: Antifungal activity against Cunninghamella bertholletiae FMR-9598 infected in neutropenic OF1 mouse assessed as decreased fungal load in brain at 0.8 mg/kg, iv qd administered 1 day post infection measured after 4 to 5 days relative to untreated control; set-up: dose 0.8 mg/kg; summary of the method: as §2
[15] = test system: Cunninghamella bertholletiae; assay: Antifungal activity against Cunninghamella bertholletiae UTHSC 06-1945 infected in neutropenic OF1 mouse assessed as increase in mouse survival rate at 60 mg/kg, po qd administered 1 day after infection; set-up: dose 60 mg/kg; summary of the method: as §3

Structure (SMILES)	Activity [1]	Activity [2]	Activity [3]	Activity [4]	Activity [5]	Activity [6]	Activity [7]	Activity [8]	Activity [9]	Activity [10]	Activity [11]	Activity [12]	Activity [13]	Activity [14]	Activity [15]
C[C@@H]1[C@H](O)[C@@H](C)/C=C/C=C/C=C/C=C/C=C/C=C/C=C/[C@H](O[C@@H]2O[C@H](C)[C@@H](O)[C@H](N)[C@@H]2O)C[C@@H]2O[C@](O)(C[C@@H](O)C[C@@H](O)[C@H](O)CC[C@@H](O)C[C@@H](O)CC(=O)O[C@H]1C)C[C@H](O)[C@H]2C(=O)O [AMPHOTERICIN B]	Active	Active	Active	Active	Active										
CC[C@@H]([C@H](C)O)n1ncn(-c2ccc(N3CCN(c4ccc(OC[C@@H]5CO[C@@](Cn6cncn6)(c6ccc(F)cc6F)C5)cc4)CC3)cc2)c1=O [POSACONAZOLE]						Active	Active	Active	Active	Active	inactive	Active	Active	Active	Active
